{"source": "ChEMBL document CHEMBL2202989", "about": "“New adamantane phenylalkylamines with σ-receptor binding affinity and anticancer activity, associated with putative antagonism of neuropathic pain” (J Med Chem, 2012)", "key": {"PC-3 [1]": {"test_system": "PC-3", "experiment": "Induction of apoptosis in human PC3 cells assessed as cleaved caspase3 containing cells at 50 uM by antibody-based FACS analysis (reference value: 3.2%)", "format": "functional"}, "IGROV-1 [2]": {"test_system": "IGROV-1", "experiment": "Cell cycle arrest in human IGROV1 cells assessed as accumulation at sub G1 phase at 0.5 uM after 24 hrs using propidium iodide staining by FACS analysis (reference value: 4 %)", "format": "functional"}, "PC-3 [3]": {"test_system": "PC-3", "experiment": "Cell cycle arrest in human PC3 cells assessed as accumulation at G1 phase at 0.5 uM after 24 hrs using propidium iodide staining by FACS analysis (reference value: 36 %)", "format": "functional"}, "PC-3 [4]": {"test_system": "PC-3", "experiment": "Cell cycle arrest in human PC3 cells assessed as accumulation at G1 phase at 15 uM after 24 hrs using propidium iodide staining by FACS analysis (reference value: 36 %)", "format": "functional"}, "PC-3 [5]": {"test_system": "PC-3", "experiment": "Induction of apoptosis in human PC3 cells assessed as healthy cells at 0.5 uM using annexin V/7-AAD by FACS analysis (reference value: 91 %)", "format": "functional"}, "PC-3 [6]": {"test_system": "PC-3", "experiment": "Cell cycle arrest in human PC3 cells assessed as accumulation at >G2/M phase at 15 uM after 24 hrs using propidium iodide staining by FACS analysis (reference value: 6 %)", "format": "functional"}, "BXPC-3 [7]": {"test_system": "BXPC-3", "experiment": "Induction of apoptosis in human BxPC3 cells assessed as total apoptotic death at 0.5 uM using annexin V/7-AAD by FACS analysis (reference value: 18 %)", "format": "functional", "outline": "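Cells plated 24 h before treatment, then exposed 24 h to 0.5, 5, 15 or 50 μM compound (final DMSO 0.5%); vehicle controls included. Cells scraped and stained with annexin V-FITC and 7-AAD for 15 min on ice in the dark. Flow cytometry with 488 nm excitation, 10,000 gated cells. Early apoptosis was annexin V+/7-AAD−, late was annexin V+/7-AAD+.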"}, "IGROV-1 [8]": {"test_system": "IGROV-1", "experiment": "Induction of apoptosis in human IGROV1 cells assessed as healthy cells at 15 uM using annexin V/7-AAD by FACS analysis (reference value: 86 %)", "format": "functional"}, "BXPC-3 [9]": {"test_system": "BXPC-3", "experiment": "Induction of apoptosis in human BxPC3 cells assessed as healthy cells at 50 uM using annexin V/7-AAD by FACS analysis (reference value: 79 %)", "format": "functional"}, "BXPC-3 [10]": {"test_system": "BXPC-3", "experiment": "Induction of apoptosis in human BxPC3 cells assessed as late apoptosis at 5 uM using annexin V/7-AAD by FACS analysis (reference value: 9 %)", "format": "functional"}, "PC-3 [11]": {"test_system": "PC-3", "experiment": "Induction of apoptosis in human PC3 cells assessed as healthy cells at 50 uM using annexin V/7-AAD by FACS analysis (reference value: 91 %)", "format": "functional"}, "[12]": {"experiment": "Displacement of [3H]1,3-di-otolylguanidine from sigma 2 receptor in rat cerebral cortex membranes", "format": "cell membranes, Membrane", "outline": "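Rat cerebral cortex membranes incubated with 5 nM [3H]DTG plus 300 nM (+)-pentazocine to mask σ1 sites, together with a range of test concentrations, 2 h at 22 °C in Tris-HCl, pH 7.4. Nonspecific binding defined with 10 μM haloperidol.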"}, "IGROV-1 [13]": {"test_system": "IGROV-1", "experiment": "Induction of apoptosis in human IGROV1 cells assessed as late apoptosis at 5 uM using annexin V/7-AAD by FACS analysis (reference value: 5 %)", "format": "functional"}, "U-251": {"test_system": "U-251", "experiment": "Growth inhibition of human U251 cells after 48 hrs by SRB assay", "format": "functional", "conditions": "U-251, 48 h", "outline": "(§1)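 Cells grown in RPMI 1640 with 5% heat-inactivated FCS, 2 mM L-glutamine and antibiotics, 37 °C, 5% CO2. Seeded at 3500–30000 cells/well and left 24 h before dosing. DMSO solutions added at 10-fold dilutions from 100 to 0.01 μM for 48 h. Cells TCA-fixed and SRB-stained, absorbance read at 540 nm; GI50 derived against the time-zero plate.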"}, "IGROV-1 [14]": {"test_system": "IGROV-1", "experiment": "Cell cycle arrest in human IGROV1 cells assessed as accumulation at G2 phase at 5 uM after 24 hrs using propidium iodide staining by FACS analysis (reference value: 19 %)", "format": "functional"}, "OVCAR-5": {"test_system": "OVCAR-5", "experiment": "Antitumor activity against human OVCAR5 cells xenografted in SCID mouse assessed as axillary metastasis at 55 mg/kg, ip administered 5 consecutive days in a week for two cycles measured after 2 cycles relative to control", "format": "functional", "conditions": "OVCAR-5, ip, route intraperitoneal, read-out: TGI", "outline": "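SCID mice carried OVCAR5 xenografts (10^6 cells per inoculum), 16 mice (32 tumors) per group, with ip dosing in 5% Tween 80 from a tumor volume of about 100 mm3. Caliper volume was measured twice weekly and %ΔT/ΔC derived. At termination, primary tumors were weighed and secondary metastases were scored at axillary and bone sites (n = 7−8). Two-tailed t test.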"}, "PC-3 [15]": {"test_system": "PC-3", "experiment": "Antitumor activity against human PC3 cells xenografted in SCID mouse assessed as tumor growth inhibition at 55 mg/kg, ip administered 5 consecutive days in a week for two cycles measured after 2 cycles relative to control", "format": "functional", "conditions": "PC-3, ip, route intraperitoneal, read-out: TGI", "outline": "(§2)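 PC3 xenografts were grown in SCID mice (10^6 cells per inoculum), 14 mice (28 tumors) per group, dosed ip from about 100 mm3. The test agent was given in 5% Tween 80; paclitaxel was given in Cremophor diluted in saline, with a vehicle of 1:1 ethanol/Cremophor diluted 1:3 in saline. Volume and %ΔT/ΔC were derived from caliper readings twice weekly. Occurrence of primary tumors and of axillary and bone metastases was scored (n = 7). Two-tailed t test.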"}, "PC-3 [16]": {"test_system": "PC-3", "experiment": "Antitumor activity against human PC3 cells xenografted in SCID mouse assessed as axillary metastasis at 55 mg/kg, ip administered 5 consecutive days in a week for two cycles measured after 2 cycles relative to control", "format": "functional", "conditions": "route intraperitoneal", "outline": "as §2"}, "BXPC-3 [17]": {"test_system": "BXPC-3", "experiment": "Cell cycle arrest in human BxPC3 cells assessed as accumulation at sub G1 phase at 0.5 uM after 24 hrs using propidium iodide staining by FACS analysis (reference value: 9 %)", "format": "functional", "outline": "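Cells were plated 24 h before treatment and exposed for 24 h at final 0.5, 5, 15 and 50 μM in 0.5% DMSO, against vehicle-treated controls. Cells were then trypsinised and fixed in cold ethanol for 3 h at 4 °C. They were stained in a mix of RNase (200 μg/mL) and PI (1 mg/mL) for 45 min at room temperature in the dark. Flow cytometry used 488 nm excitation and 10 000 gated cells. Phase percentages were assigned from DNA content.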"}, "MCF7": {"test_system": "MCF7", "experiment": "Growth inhibition of human MCF7 cells after 48 hrs by SRB assay", "format": "functional", "conditions": "MCF7, 48 h", "outline": "as §1"}, "IGROV-1 [18]": {"test_system": "IGROV-1", "experiment": "Induction of apoptosis in human IGROV1 cells assessed as cleaved caspase3 containing cells at 15 uM by antibody-based FACS analysis (reference value: 3.9 %)", "format": "functional"}, "PC-3 [19]": {"test_system": "PC-3", "experiment": "Cell cycle arrest in human PC3 cells assessed as accumulation at S phase at 5 uM after 24 hrs using propidium iodide staining by FACS analysis (reference value: 42 %)", "format": "functional"}, "PC-3 [20]": {"test_system": "PC-3", "experiment": "Cell cycle arrest in human PC3 cells assessed as accumulation at S phase at 15 uM after 24 hrs using propidium iodide staining by FACS analysis (reference value: 42 %)", "format": "functional"}, "BXPC-3 [21]": {"test_system": "BXPC-3", "experiment": "Induction of apoptosis in human BxPC3 cells assessed as cleaved caspase3 containing cells at 50 uM by antibody-based FACS analysis (reference value: 8.2 %)", "format": "functional"}, "[22]": {"conditions": "read-out: LC50 (the source's name)"}}}
{"smiles": "CN1CCN(CCCc2ccc(C(c3ccccc3)C34CC5CC(CC(C5)C3)C4)cc2)CC1", "note": "(stereo not drawn)", "values": [{"measurement": "Activity", "setting": "PC-3 [1]", "value": 4, "unit": "%"}, {"measurement": "Activity", "setting": "IGROV-1 [2]", "value": 4, "unit": "%"}, {"measurement": "Activity", "setting": "PC-3 [3]", "value": 34, "unit": "%"}, {"measurement": "Activity", "setting": "PC-3 [4]", "value": 25, "unit": "%"}, {"measurement": "Activity", "setting": "PC-3 [5]", "value": 95, "unit": "%"}, {"measurement": "Activity", "setting": "PC-3 [6]", "value": 7, "unit": "%"}, {"measurement": "Activity", "setting": "BXPC-3 [7]", "value": 17, "unit": "%"}, {"measurement": "Activity", "setting": "IGROV-1 [8]", "value": 35, "unit": "%"}, {"measurement": "Activity", "setting": "BXPC-3 [9]", "value": 12, "unit": "%"}, {"measurement": "Activity", "setting": "BXPC-3 [10]", "value": 10, "unit": "%"}, {"measurement": "Activity", "setting": "PC-3 [11]", "value": 43, "unit": "%"}, {"measurement": "IC50", "setting": "[12]", "value": 0.085, "unit": "µM"}, {"measurement": "Activity", "setting": "IGROV-1 [13]", "value": 5, "unit": "%"}, {"measurement": "GI50", "setting": "U-251", "value": 3.62, "unit": "µM"}, {"measurement": "TGI", "setting": "U-251", "value": 5.93, "unit": "µM"}, {"measurement": "CC50", "setting": "U-251; [22]", "value": 0.00824, "unit": "µM"}, {"measurement": "Activity", "setting": "IGROV-1 [14]", "value": 21, "unit": "%"}, {"measurement": "inhibition in vivo at 55 mg/kg", "setting": "OVCAR-5", "value": 25, "unit": "%"}, {"measurement": "inhibition in vivo at 55 mg/kg", "setting": "PC-3 [15]", "value": 48, "unit": "%"}, {"measurement": "Activity", "setting": "PC-3 [16]", "value": 0, "unit": "%"}, {"measurement": "Activity", "setting": "BXPC-3 [17]", "value": 11, "unit": "%"}, {"measurement": "GI50", "setting": "MCF7", "value": 3.2, "unit": "µM"}, {"measurement": "TGI", "setting": "MCF7", "value": 6.1, "unit": "µM"}, {"measurement": "CC50", "setting": "MCF7; [22]", "value": 0.009, "unit": "µM"}, {"measurement": "Activity", "setting": "IGROV-1 [18]", "value": 61.4, "unit": "%"}, {"measurement": "Activity", "setting": "PC-3 [19]", "value": 36, "unit": "%"}, {"measurement": "Activity", "setting": "PC-3 [20]", "value": 31, "unit": "%"}, {"measurement": "Activity", "setting": "BXPC-3 [21]", "value": 4.8, "unit": "%"}]}
